{"data": "Results of several laboratories", "observed": "cell growth or viability", "note": "Protocols differ between the studies behind these lines."}
{"Structure (SMILES)": "CCOc1ccc(C(=O)CC(SCc2ccc(Cl)cc2)C(=O)OC)cc1 (centres unmarked)", "cell line": "SK-MEL-2", "test": "MTT", "setting": "48 h", "endpoint": "EC50", "result": "23 µM"}
{"Structure (SMILES)": "C[C@H](Nc1ccc2c(c1)OCCn1cc(N3C(=O)OC[C@H]3C(F)F)nc1-2)C(N)=O", "cell line": "Detroit 562", "test": "ATP luminescence", "setting": "5 days", "endpoint": "EC50", "result": "0.0831 µM"}
{"Structure (SMILES)": "CCC(=CCc1c(O)cc2c(c1O)C(=O)CC(c1ccc(O)cc1)O2)CC (stereo in doubt)", "cell line": "HeLa", "test": "MTT", "setting": "0.781 µM, 48 h", "endpoint": "inhibition", "result": "0.607%"}
{"Structure (SMILES)": "Cc1nc(Nc2ncc(C(=O)Nc3c(C)cccc3Cl)s2)cc(N2CC[C@H](O)C2)n1", "cell line": "P3HR-1", "test": "ATP luminescence", "setting": "10 µM, 72 h", "endpoint": "inhibition", "result": "51%"}
{"Structure (SMILES)": "Cc1c(Cl)c(=O)oc2cc(OCCCCSC#N)ccc12", "cell line": "HeLa", "test": "SRB", "endpoint": "GI50", "result": "6.2 µM"}
{"Structure (SMILES)": "C=C(NC(=O)C(=C)NC(=O)c1csc(C2=N[C@@H]3c4csc(n4)[C@H]4NC(=O)c5csc(n5)[C@H]([C@](C)(O)[C@@H](C)O)NC(=O)[C@H]5CSC(=N5)/C(=C/C)NC(=O)[C@H]([C@@H](C)O)NC(=O)c5csc(n5)[C@]3(CC2)NC(=O)[C@H](C)NC(=O)C(=C)NC(=O)[C@H](C)NC(=O)[C@H]([C@@H](C)CC)N[C@@H]2C=Cc3c([C@H](C)O)cc(nc3[C@H]2O)C(=O)O[C@@H]4C)n1)C(N)=O", "cell line": "NCI-H1792", "endpoint": "EC50", "result": "3.2 µM"}
{"Structure (SMILES)": "N#CSCc1cc(=O)oc2cc(O)ccc12", "cell line": "HeLa", "test": "SRB", "endpoint": "GI50", "result": "3.7 µM"}
{"Structure (SMILES)": "CCOc1cccc(C(=O)CC(SCc2cccc(Br)c2)C(=O)O)c1 (centres unmarked)", "cell line": "U2OS", "test": "MTT", "setting": "48 h", "endpoint": "EC50", "result": "98 µM"}
{"Structure (SMILES)": "N#CSCCCCOc1ccc2c(-c3ccccc3)cc(=O)oc2c1", "cell line": "HeLa", "test": "SRB", "endpoint": "GI50", "result": "25 µM"}
{"Structure (SMILES)": "CCC(=CCc1c(O)cc2c(c1O)C(=O)C[C@H](c1ccccc1O)O2)CC", "cell line": "HeLa", "test": "MTT", "setting": "120 µM, 48 h", "endpoint": "inhibition", "result": "81.5%"}
{"Structure (SMILES)": "CCOc1ccc(-c2cc(C(=O)O)c(-c3ccc(Cl)cc3)o2)cc1", "cell line": "SK-MEL-2", "test": "MTT", "setting": "48 h", "endpoint": "EC50", "result": "72 µM"}
